In general, pKb refers to the Kb on a negative log10 scale, so that one unit is a factor of ten. A word on the Ki: it is a measure of affinity in units of concentration, obtained from inhibition or displacement. A low value points to a stronger hold on the target. As usually defined, the EC50 is the midpoint of the concentration-response curve.

Experimental findings from ChEMBL document CHEMBL1275329, “Fruitful adrenergic α(2C)-agonism/α(2A)-antagonism combination to prevent and contrast morphine tolerance and dependence” (J Med Chem, 2010) are described below.

The target of experiment [1] is T1, Alpha-2C adrenergic receptor (Homo sapiens) (UniProt P18825).
T1 sequence (whole entry): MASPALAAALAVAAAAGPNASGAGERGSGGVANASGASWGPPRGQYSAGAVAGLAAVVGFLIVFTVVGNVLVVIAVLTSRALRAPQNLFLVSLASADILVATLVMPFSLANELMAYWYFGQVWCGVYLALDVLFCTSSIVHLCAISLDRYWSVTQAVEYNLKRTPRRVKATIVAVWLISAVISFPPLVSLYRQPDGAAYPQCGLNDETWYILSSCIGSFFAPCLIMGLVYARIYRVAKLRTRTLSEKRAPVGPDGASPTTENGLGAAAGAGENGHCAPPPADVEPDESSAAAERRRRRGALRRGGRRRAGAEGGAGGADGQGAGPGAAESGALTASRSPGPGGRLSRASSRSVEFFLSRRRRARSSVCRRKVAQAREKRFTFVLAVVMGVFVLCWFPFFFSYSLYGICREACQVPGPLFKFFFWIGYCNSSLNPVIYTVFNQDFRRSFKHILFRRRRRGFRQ
Description: Agonist activity at human Alpha-2C adrenoceptor expressed in CHO cells assessed as induction of extracellular acidification by microphysiometry relative to (-)noradrenaline. The format is functional, cell-based. In a few lines:
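Cytosensor microphysiometry on CHO cells stably expressing one human α2-AR subtype, seeded at 3 × 10⁵ cells/cup and grown 24 h at 37 °C. Cells were perfused with bicarbonate-free DMEM and exposed to agonist for 4 min, with 30 min washes between exposures. The read-out is the change in acidification rate: peak after agonist minus the mean of three prior readings. […] Mean ± SEM, 3–6 experiments.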

The target in experiment [2] is T2, Alpha-2A adrenergic receptor (Homo sapiens) (UniProt P08913).
T2 sequence (whole entry): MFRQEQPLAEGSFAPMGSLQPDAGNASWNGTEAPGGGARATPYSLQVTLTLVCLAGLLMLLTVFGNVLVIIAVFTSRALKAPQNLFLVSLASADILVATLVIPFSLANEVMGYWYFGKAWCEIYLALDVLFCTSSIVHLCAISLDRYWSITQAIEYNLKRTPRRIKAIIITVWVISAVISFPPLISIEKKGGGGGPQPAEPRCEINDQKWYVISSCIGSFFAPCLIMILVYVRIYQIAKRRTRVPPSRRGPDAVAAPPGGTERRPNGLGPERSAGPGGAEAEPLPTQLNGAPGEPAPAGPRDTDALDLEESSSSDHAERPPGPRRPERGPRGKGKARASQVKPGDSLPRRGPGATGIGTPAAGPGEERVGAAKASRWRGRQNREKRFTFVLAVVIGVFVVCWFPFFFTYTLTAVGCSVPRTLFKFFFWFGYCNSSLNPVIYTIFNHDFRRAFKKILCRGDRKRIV
Description: Antagonist activity at human alpha2A adrenoceptor expressed in CHO cells assessed as effect on agonist-induced extracellular acidification by microphysiometry. Type of experiment: functional, cell-based. In a few lines: (§1)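 CHO cells stably expressing one human α2-AR subtype were run on the Cytosensor microphysiometer with bicarbonate-free DMEM perfusion. […] Kb = M/(concentration ratio − 1), where the ratio is EC50 with antagonist over EC50 without. Reported as pKb, mean ± SEM of 3–6 experiments.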

In experiment [3] the target is T3, Alpha-2B adrenergic receptor (Homo sapiens) (UniProt P18089).
T3 sequence (whole entry): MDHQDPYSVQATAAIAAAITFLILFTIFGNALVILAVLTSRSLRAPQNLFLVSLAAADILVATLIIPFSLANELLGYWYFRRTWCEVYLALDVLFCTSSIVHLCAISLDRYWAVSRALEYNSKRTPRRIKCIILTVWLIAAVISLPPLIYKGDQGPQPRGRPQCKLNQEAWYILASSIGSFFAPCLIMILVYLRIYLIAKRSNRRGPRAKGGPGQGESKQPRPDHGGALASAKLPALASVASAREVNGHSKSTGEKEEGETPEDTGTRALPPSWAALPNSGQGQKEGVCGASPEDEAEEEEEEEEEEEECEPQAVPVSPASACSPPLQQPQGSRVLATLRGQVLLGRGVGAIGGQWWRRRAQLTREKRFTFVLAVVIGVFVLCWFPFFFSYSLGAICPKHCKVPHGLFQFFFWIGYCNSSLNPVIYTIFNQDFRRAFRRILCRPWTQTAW
Description: Antagonist activity at human alpha2B adrenoceptor expressed in CHO cells assessed as effect on agonist-induced extracellular acidification by microphysiometry. The format is functional, cell-based. In a few lines:
as §1

Experiment [4] deals with T4, Alpha-2B adrenergic receptor (Homo sapiens, UniProt P18089).
T4 sequence (P18089 whole entry): T3 sequence (whole entry)
Description: Displacement of [3H]RX821002 from human alpha2B adrenoceptor expressed in CHO cells. Type of experiment: cell-based. In a few lines:
(§2)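 Buffer was Tris-Mg (50 mM Tris-HCl, 0.5 mM MgCl2, pH 7.5), competitor 10^-9 to 10^-4 M, 30 min at room temperature. Bound ligand was filtered and counted. Ki by nonlinear one- or two-site fit, reported as pKi.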

Experiment [5] deals with T5, Alpha-2C adrenergic receptor (Homo sapiens, UniProt P18825).
T5 sequence (P18825 whole entry): T1 sequence (whole entry)
Description: Displacement of [3H]RX821002 from human Alpha-2C adrenoceptor expressed in CHO cells. Type of experiment: cell-based. In a few lines:
as §2
(In general: Loss of bound radioactivity is the signal in a displacement assay; it reports binding, not function.)

The target in experiment [6] is T5, Alpha-2C adrenergic receptor. Description: Agonist activity at human Alpha-2C adrenoceptor expressed in CHO cells assessed as induction of extracellular acidification by microphysiometry. The format is functional, cell-based. In a few lines: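 Cytosensor microphysiometry on CHO cells stably expressing one human α2-AR subtype, seeded at 3 × 10⁵ cells/cup and grown 24 h at 37 °C. Cells were perfused with bicarbonate-free DMEM and exposed to agonist for 4 min, with 30 min washes between exposures. The read-out is the change in acidification rate: peak after agonist minus the mean of three prior readings. Mean ± SEM, 3–6 experiments.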

Experiment [7] deals with T6, Alpha-2A adrenergic receptor (Homo sapiens, UniProt P08913).
T6 sequence (P08913 whole entry): T2 sequence (whole entry)
As to the kind of experiment: Displacement of [3H]RX821002 from human alpha2A adrenoceptor expressed in CHO cells. The format is cell-based. In a few lines:
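Crude membranes from CHO cells expressing human α2A-AR were incubated in Tris-Mg buffer (50 mM Tris-HCl, 0.5 mM MgCl₂, pH 7.5). Ki came from one- or two-site nonlinear regression and is given as pKi.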

In experiment [8] the target is T4, Alpha-2B adrenergic receptor. As to the kind of experiment: Agonist activity at human alpha2B adrenoceptor expressed in CHO cells assessed as induction of extracellular acidification by microphysiometry.
Experiment [9] has as its system Mus musculus. Description: Analgesic effect in CD1 mouse at 0.05 mg/kg, ip by radiant heat tail flick test. The format is functional, organism-based. Further details: dose 0.05 mg/kg. In a few lines:
(§3)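 Male CD-1 mice (25–35 g) received test agent 0.05 mg/kg ip or vehicle 15 min before morphine 5 mg/kg sc. Radiant-heat tail-flick to the lower third of the tail; baseline latency (2–3 s) is the mean of two trials. Latencies were read at 30, 60, 90, 120 and 240 min and expressed as %MPE. 7–8 mice per group, mean ± SEM.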
(In general: Thermal pain tests record how soon the animal reacts.)

In experiment [10] the target is T3, Alpha-2B adrenergic receptor (Homo sapiens). To be noted: CHO.
Experiment [11] concerns Mus musculus. Description: Enhancement of morphine-induced analgesic effect in CD1 mouse at 0.05 mg/kg, ip administered 15 mins before morphine dosing measured 30 to 240 mins post morphine challenge by radiant heat tail flick test. Further details: dose 0.05 mg/kg. The format is functional, organism-based. In a few lines:
as §3

In experiment [12] the target is T6, Alpha-2A adrenergic receptor. Description: Agonist activity at human alpha2A adrenoceptor expressed in CHO cells assessed as induction of extracellular acidification by microphysiometry. The format is functional, cell-based. In a few lines:
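CHO cells stably expressing human α2A-AR were seeded at 3 × 10⁵ cells/cup and held 24 h at 37 °C under 5% CO₂. They were then perfused at 100 μL/min with bicarbonate-free DMEM containing glutamine and NaCl. Agonist exposure lasted 4 min, with 30 min washes between exposures.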

Structures are written as SMILES. Calls of active or inactive are those of the source. No cut-off for these calls is given here.

Turning to `CC(Oc1ccccc1-c1cccc(O)c1)C1=NCCN1` (racemic), the Intrinsic activity in experiment [1] worked out at 1.15. Also, the pKb in [2] amounted to 6.2.

Take `CC(Oc1ccccc1-c1cccc([N+](=O)[O-])c1)C1=NCCN1` (racemic): the Intrinsic activity in experiment [1] was determined as 0.6. Besides, the pKb in experiment [3] came out at 5.9; in experiment [2] it was 6.8.

`C[C@H](Oc1ccccc1-c1cccc(O)c1)C1=NCCN1`: the Intrinsic activity in experiment [1] turned out to be 0.65. The Ki in experiment [4] is 1000 nM; in [5], 112 nM; in experiment [7], 97.7 nM. The pKb in experiment [3] was determined as 5.5; in [2], 6. For the same compound, the concentration giving a half-maximal response (EC50) in experiment [6] is 2510 nM.

Consider `CC(Oc1ccccc1C1CC1)C1=NCCN1` (racemic), for which the Intrinsic activity in experiment [1] stood at 0.9. The Ki in experiment [4] was 309 nM; in experiment [5] it was 79.4 nM; in experiment [7], 22.9 nM. In addition, the results for the EC50 in experiment [6] and in [8] were 39.8 nM and 3160 nM, respectively. Also, the pKb in [2] was 7.

In the case of `C[C@@H](Oc1ccccc1C1CC1)C1=NCCN1`, the Intrinsic activity in [1] was found to be 0.5. Also, the Ki in experiment [4] was 562 nM; in [5], 126 nM; in [7], 44.7 nM. Besides, in the experiment on Mus musculus [9], the result was inactive. Further, in experiment [6], the EC50 is 126 nM. The pEC50 result in experiment [10] was “inactive”. Besides, the outcome with Mus musculus [11] was Active. Further, the pKb in experiment [2] was 6.9.

Regarding `C[C@H](Oc1ccccc1-c1ccccc1)C1=NCCN1`, the Intrinsic activity in experiment [1] stood at 0.9.

For the compound `C[C@@H](Oc1ccccc1-c1cccc([N+](=O)[O-])c1)C1=NCCN1`, the Intrinsic activity in [1] worked out at 0.8. Further, the pKb in experiment [3] came to 6.07; in [2], 7.11.

In the case of `C[C@H](Oc1ccccc1-c1cccc([N+](=O)[O-])c1)C1=NCCN1`, the Intrinsic activity in [1] came out at 0.45. For the same compound, the pKb in experiment [3] was determined as 5.93; in experiment [2] it was 7.35.

As for `C[C@H](Oc1ccccc1C1CC1)C1=NCCN1`, the Intrinsic activity in [1] came to 0.9. The Ki in [4] is 263 nM; in [5], 63.1 nM; in experiment [7], 20.9 nM. In addition, in the experiment with Mus musculus [9], the result was inactive. In addition, the values for the EC50 in experiment [6] and in [8] were 35.5 nM and 3160 nM, respectively. In addition, the outcome with Mus musculus [11] was Active. Further, the pKb in experiment [2] came out at 7.7.

With `CC(Oc1ccccc1-c1ccccc1)C1=NCCN1` (racemic), the Intrinsic activity in [1] was determined as 0.8.

Consider `C[C@@H](Oc1ccccc1-c1ccsc1)C1=NCCN1`, for which the Intrinsic activity in experiment [1] is 0.7. For the same compound, the Ki in experiment [4] is 708 nM; in experiment [5], 316 nM; in [7], 166 nM. Besides, the results for the EC50 in [6] and in experiment [12] were 100 nM and 3160 nM, respectively. For the same compound, the pEC50 entry in experiment [10] is “inactive”.

For the compound `Clc1cccc(Cl)c1NC1=NCCN1`, in [1], the Intrinsic activity stood at 0.6.

For `C[C@@H](Oc1ccccc1-c1ccccc1)C1=NCCN1`, the Intrinsic activity in experiment [1] stood at 0.7.

Regarding `C[C@H](Oc1ccccc1-c1ccsc1)C1=NCCN1`, the Intrinsic activity in experiment [1] was 0.9. Moreover, the results for the Ki in [4], in experiment [5] and in experiment [7] were 447 nM, 126 nM and 44.7 nM, respectively. Besides, the EC50 was 6.31 nM in experiment [6], 63.1 nM in [12] and 1000 nM in experiment [8].

As for `C[C@@H](Oc1ccccc1-c1cccc(O)c1)C1=NCCN1`, in experiment [1], the Intrinsic activity stood at 1. The Ki in experiment [4] is 316 nM; in experiment [5], 31.6 nM; in experiment [7], 39.8 nM. In addition, the figures for the pKb in experiment [3] and in experiment [2] were 5.67 and 6.4, respectively. Besides, in experiment [6], the EC50 was 25.1 nM.

In the case of `CC(Oc1ccccc1-c1ccsc1)C1=NCCN1` (racemic), the Intrinsic activity in experiment [1] was determined as 0.85. In addition, the pEC50 result in [10] was “inactive”.
